In ChEMBL document CHEMBL4118097, “Selective Inhibitors of Dual Leucine Zipper Kinase (DLK, MAP3K12) with Activity in a Model of Alzheimer's Disease” (J Med Chem, 2017):

What was measured:
[1] = target: Tyrosine-protein kinase Lck (Homo sapiens) (UniProt P06239); assay: Inhibition of recombinant full length His-tagged human Lck expressed in baculovirus at 1 uM by FRET assay relative to control
[2] = target: Mitogen-activated protein kinase 13 (Homo sapiens) (UniProt O15264); assay: Inhibition of recombinant full length His-tagged human p38delta expressed in baculovirus expression system at 1 uM by FRET assay relative to control
[3] = target: RAC-alpha serine/threonine-protein kinase (Homo sapiens) (UniProt P31749); assay: Inhibition of recombinant full length His-tagged human AKT1 expressed in baculovirus expression system at 1 uM by FRET assay relative to control
[4] = target: cAMP-dependent protein kinase catalytic subunit PRKX (Homo sapiens) (UniProt P51817); assay: Inhibition of full length GST-tagged human PRKX expressed in Escherichia coli at 1 uM by FRET assay relative to control
[5] = target: Receptor tyrosine-protein kinase erbB-4 (Homo sapiens) (UniProt Q15303); assay: Inhibition of recombinant N-terminal GST-tagged human ErbB4 cytoplasmic domain expressed in baculovirus expression system at 1 uM by FRET assay relative to control
Method in brief: (§1)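 Single-concentration screen at 1 μM in Life Technologies SelectScreen, across a 220-kinase panel. Z′-LYTE format measures phosphorylation of a labeled peptide by FRET. Results are reported as percent inhibition.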

[6] = target: Testis-specific serine/threonine-protein kinase 1 (Homo sapiens) (UniProt Q9BXA7); assay: Inhibition of recombinant full length His-tagged human TSSK1 expressed in baculovirus expression system at 1 uM by FRET assay relative to control
Sequence of Testis-specific serine/threonine-protein kinase 1 (Homo sapiens) (Q9BXA7 whole entry): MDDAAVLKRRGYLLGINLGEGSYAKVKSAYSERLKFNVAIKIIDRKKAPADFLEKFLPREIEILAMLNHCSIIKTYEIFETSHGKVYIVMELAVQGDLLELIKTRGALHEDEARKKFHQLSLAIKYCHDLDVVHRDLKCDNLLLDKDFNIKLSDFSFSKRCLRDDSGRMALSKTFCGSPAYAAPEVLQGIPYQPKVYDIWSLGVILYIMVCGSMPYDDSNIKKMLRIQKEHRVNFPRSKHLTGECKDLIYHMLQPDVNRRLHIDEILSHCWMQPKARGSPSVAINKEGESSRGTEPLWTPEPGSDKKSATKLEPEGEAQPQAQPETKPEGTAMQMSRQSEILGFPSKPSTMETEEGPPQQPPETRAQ

[7] = target: G protein-coupled receptor kinase 5 (Homo sapiens) (UniProt P34947); assay: Inhibition of recombinant full length GST-tagged human GRK5 expressed in baculovirus expression system at 1 uM by FRET relative to control; method in brief: as §1
TAK1/TAB1 (Homo sapiens) = TAK1/TAB1 (Homo sapiens) (UniProt Q15750+O43318); assay: Inhibition of recombinant full length His-tagged human TAK1-TAB1 (437 to 504 residues) expressed in baculovirus expression system at 1 uM by FRET assay relative to control
[8] = target: Mitogen-activated protein kinase kinase kinase 8 (Homo sapiens) (UniProt P41279); assay: Inhibition of recombinant GST-tagged human Cot catalytic domain (30 to 397 residues) expressed in baculovirus expression system at 1 uM by FRET assay relative to control
Sequence of Mitogen-activated protein kinase kinase kinase 8 (Homo sapiens) (P41279 whole entry, the tested form may be a part): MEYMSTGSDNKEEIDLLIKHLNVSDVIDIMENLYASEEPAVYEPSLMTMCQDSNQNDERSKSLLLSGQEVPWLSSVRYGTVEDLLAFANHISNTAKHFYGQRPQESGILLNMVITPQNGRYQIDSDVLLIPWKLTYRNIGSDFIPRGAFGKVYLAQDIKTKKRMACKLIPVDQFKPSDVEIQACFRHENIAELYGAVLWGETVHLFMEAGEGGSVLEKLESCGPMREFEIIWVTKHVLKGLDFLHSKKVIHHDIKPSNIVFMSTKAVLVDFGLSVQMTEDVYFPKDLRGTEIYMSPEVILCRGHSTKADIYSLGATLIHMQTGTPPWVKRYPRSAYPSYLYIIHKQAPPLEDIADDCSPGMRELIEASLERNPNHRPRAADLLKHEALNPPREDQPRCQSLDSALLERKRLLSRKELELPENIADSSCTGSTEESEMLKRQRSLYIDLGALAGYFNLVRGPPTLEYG

[9] = target: SRSF protein kinase 3 (Homo sapiens) (UniProt Q9UPE1); assay: Inhibition of recombinant full length N-terminal GST-tagged human MSSK1 expressed in baculovirus at 1 uM by FRET assay relative to control
Sequence of SRSF protein kinase 3 (Homo sapiens) (Q9UPE1 whole entry, canonical isoform): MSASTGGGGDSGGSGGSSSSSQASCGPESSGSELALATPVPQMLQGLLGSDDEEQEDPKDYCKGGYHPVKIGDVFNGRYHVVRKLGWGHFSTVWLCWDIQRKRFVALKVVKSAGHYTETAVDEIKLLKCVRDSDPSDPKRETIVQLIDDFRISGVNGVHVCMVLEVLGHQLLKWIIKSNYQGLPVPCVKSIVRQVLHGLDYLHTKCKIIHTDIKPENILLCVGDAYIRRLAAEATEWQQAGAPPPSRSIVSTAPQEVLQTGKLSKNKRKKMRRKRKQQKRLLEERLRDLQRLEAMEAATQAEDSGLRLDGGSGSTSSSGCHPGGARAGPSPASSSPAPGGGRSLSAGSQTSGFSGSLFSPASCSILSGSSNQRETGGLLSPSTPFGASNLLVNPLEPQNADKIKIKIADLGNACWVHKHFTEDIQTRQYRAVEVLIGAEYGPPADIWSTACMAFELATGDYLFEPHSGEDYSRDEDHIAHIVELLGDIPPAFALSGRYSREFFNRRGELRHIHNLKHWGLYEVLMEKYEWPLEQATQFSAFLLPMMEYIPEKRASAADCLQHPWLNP

[10] = target: Phosphorylase b kinase gamma catalytic chain, liver/testis isoform (Homo sapiens) (UniProt P15735); assay: Inhibition of recombinant full length GST-tagged human PHKgamma2 expressed in baculovirus expression system at 1 uM by FRET assay relative to control; method in brief: as §1
Sequence of Phosphorylase b kinase gamma catalytic chain, liver/testis isoform (Homo sapiens) (P15735 whole entry, canonical isoform): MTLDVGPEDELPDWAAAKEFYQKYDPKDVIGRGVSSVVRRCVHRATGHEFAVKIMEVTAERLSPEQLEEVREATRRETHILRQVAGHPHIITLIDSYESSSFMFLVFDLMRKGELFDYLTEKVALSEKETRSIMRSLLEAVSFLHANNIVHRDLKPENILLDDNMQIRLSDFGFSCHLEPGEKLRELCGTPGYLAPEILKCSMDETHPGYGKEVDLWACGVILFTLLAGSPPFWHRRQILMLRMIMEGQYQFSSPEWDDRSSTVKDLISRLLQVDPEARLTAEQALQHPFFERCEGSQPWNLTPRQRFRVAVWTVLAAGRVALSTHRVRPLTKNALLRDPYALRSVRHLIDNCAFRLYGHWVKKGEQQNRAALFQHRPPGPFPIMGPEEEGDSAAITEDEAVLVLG

[11] = target: Glycogen synthase kinase-3 alpha (Homo sapiens) (UniProt P49840); assay: Inhibition of GSK3alpha (unknown origin) at 1 uM by FRET relative to control
Sequence of Glycogen synthase kinase-3 alpha (Homo sapiens) (P49840 2-483 limits assumed): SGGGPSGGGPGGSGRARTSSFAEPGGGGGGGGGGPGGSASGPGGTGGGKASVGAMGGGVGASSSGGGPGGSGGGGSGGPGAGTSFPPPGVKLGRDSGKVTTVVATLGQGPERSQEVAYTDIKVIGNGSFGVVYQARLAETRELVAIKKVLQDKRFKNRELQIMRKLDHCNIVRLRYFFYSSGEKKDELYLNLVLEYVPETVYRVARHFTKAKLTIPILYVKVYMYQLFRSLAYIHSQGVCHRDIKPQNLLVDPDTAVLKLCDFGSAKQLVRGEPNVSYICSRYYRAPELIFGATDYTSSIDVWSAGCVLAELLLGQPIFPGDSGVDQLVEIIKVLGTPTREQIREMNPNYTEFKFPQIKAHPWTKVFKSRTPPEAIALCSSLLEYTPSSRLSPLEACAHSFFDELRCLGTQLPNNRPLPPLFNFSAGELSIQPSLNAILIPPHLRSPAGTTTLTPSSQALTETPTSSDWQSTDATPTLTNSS

[12] = target: PAS domain-containing serine/threonine-protein kinase (Homo sapiens) (UniProt Q96RG2); assay: Inhibition of recombinant GST-tagged human PASK catalytic domain expressed in baculovirus expression system at 1 uM by FRET assay relative to control
Method in brief: (§2)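 Single-point screen at 1 μM compound in a 220-kinase panel run by Life Technologies (SelectScreen). Z′-LYTE format: phosphorylation of a labeled peptide substrate read by FRET. Values are reported as percent inhibition.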

[13] = target: Serine/threonine-protein kinase mTOR (Homo sapiens) (UniProt P42345); assay: Inhibition of recombinant GST-tagged human mTOR catalytic domain (1360 to 2549 residues) expressed in baculovirus expression system at 1 uM by FRET assay relative to control; method in brief: as §2
[14] = target: Mitogen-activated protein kinase 8 (Homo sapiens, UniProt P45983); assay: Inhibition of recombinant full length His-tagged human JNK1alpha1 expressed in baculovirus expression system by FRET assay
[15] = target: Casein kinase I isoform epsilon (Homo sapiens) (UniProt P49674); assay: Inhibition of CK1epsilon1 (unknown origin) at 1 uM by FRET assay relative to control
[16] = target: Activin receptor type-1B (Homo sapiens) (UniProt P36896); assay: Inhibition of recombinant GST-tagged human ACVR1B catalytic domain (150 to 505 residues) expressed in baculovirus expression system at 1 uM by FRET assay relative to control
Sequence of Activin receptor type-1B (Homo sapiens) (P36896 whole entry, the tested form may be a part): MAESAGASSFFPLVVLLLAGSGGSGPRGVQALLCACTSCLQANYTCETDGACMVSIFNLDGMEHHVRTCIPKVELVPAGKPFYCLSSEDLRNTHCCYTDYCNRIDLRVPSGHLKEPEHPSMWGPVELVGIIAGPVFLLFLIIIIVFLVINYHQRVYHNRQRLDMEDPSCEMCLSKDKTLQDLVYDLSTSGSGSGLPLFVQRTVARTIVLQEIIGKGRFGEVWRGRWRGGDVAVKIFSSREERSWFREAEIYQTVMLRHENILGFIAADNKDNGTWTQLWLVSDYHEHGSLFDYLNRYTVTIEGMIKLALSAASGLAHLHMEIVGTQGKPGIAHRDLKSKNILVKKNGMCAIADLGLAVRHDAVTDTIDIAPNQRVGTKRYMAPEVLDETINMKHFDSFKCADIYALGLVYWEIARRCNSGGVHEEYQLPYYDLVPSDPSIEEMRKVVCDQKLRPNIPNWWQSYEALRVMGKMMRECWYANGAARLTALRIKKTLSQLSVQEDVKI

[17] = target: GABA-A receptor; alpha-1/beta-2/gamma-2 (Homo sapiens) (UniProt P14867+P47870+P18507); assay: Binding affinity to GABA-A alpha1beta2gamma2 receptor (unknown origin) at 10 uM relative to control; type: protein-complex assay
Method in brief: (§3)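 Broad radioligand-binding and enzyme screening panel covering 42 targets (biogenic amine and neuropeptide receptors, ion channels, neurotransmitter transporters, acetylcholinesterase). Single test concentration of 10 μM. Results expressed as binding relative to control, with a hit defined as >50% of control.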

[18] = target: Serine/threonine-protein kinase PLK2 (Homo sapiens) (UniProt Q9NYY3); assay: Inhibition of full length recombinant GST-tagged human PLK2 expressed in baculovirus expression system at 1 uM by FRET assay relative to control
[19] = target: D(2) dopamine receptor (Homo sapiens) (UniProt P14416); assay: Binding affinity to recombinant human D2 short dopamine receptor at 10 uM relative to control; method in brief: as §3
Sequence of D(2) dopamine receptor (Homo sapiens) (P14416 whole entry, the tested form may be a part): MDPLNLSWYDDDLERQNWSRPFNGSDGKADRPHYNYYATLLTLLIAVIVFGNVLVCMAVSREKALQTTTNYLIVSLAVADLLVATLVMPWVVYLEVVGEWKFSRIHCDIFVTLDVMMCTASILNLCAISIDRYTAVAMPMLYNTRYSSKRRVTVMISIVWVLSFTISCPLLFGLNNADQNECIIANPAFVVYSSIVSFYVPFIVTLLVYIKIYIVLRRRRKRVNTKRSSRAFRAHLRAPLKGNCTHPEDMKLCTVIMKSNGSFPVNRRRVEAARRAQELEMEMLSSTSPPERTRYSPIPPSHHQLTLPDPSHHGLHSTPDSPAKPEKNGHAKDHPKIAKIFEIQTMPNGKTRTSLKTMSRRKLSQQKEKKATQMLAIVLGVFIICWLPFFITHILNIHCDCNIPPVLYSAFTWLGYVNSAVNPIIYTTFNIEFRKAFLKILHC

[20] = target: Tyrosine-protein kinase FRK (Homo sapiens) (UniProt P42685); assay: Inhibition of recombinant full length GST-tagged human FRK cytoplasmoic domain expressed in baculovirus expression system at 1 uM by FRET assay relative to control; method in brief: as §1
[21] = target: Mitogen-activated protein kinase kinase kinase kinase 4 (Homo sapiens) (UniProt O95819); assay: Inhibition of recombinant GST-tagged human MAP4K4 (1 to 328 residues) expressed in baculovirus expression system at 1 uM by FRET assay relative to control; method in brief: as §2
Sequence of Mitogen-activated protein kinase kinase kinase kinase 4 (Homo sapiens) (O95819 2-1239 limits assumed): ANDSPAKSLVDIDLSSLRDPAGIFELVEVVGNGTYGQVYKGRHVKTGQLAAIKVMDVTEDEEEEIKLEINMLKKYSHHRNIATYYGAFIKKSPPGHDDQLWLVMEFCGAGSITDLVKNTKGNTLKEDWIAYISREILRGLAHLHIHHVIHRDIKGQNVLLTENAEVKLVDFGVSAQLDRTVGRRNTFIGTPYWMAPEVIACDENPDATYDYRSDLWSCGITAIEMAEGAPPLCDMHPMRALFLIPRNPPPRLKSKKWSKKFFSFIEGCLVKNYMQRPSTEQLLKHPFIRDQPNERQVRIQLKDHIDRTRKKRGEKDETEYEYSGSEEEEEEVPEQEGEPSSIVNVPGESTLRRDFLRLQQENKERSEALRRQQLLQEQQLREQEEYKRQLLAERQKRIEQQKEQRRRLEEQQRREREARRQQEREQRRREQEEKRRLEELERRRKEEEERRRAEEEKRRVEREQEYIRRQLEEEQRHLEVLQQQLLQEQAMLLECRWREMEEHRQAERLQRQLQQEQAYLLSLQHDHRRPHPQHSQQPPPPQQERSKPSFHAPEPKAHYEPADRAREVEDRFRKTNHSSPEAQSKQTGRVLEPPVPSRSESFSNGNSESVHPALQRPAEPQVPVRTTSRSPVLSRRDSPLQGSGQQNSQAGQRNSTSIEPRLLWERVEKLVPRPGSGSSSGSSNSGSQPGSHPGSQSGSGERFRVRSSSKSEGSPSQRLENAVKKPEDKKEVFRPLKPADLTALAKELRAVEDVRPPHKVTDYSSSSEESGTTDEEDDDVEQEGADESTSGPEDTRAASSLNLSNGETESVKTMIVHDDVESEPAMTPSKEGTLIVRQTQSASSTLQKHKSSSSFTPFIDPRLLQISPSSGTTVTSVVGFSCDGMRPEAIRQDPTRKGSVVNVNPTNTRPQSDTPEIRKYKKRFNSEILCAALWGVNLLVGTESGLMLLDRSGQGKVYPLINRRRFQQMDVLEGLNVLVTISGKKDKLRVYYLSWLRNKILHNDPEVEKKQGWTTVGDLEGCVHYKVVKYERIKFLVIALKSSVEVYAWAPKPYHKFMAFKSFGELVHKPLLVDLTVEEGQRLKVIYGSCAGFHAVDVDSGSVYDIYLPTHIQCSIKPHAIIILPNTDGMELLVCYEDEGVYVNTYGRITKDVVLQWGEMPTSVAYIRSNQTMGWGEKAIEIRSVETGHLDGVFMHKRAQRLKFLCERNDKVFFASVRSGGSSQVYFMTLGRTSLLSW

[22] = target: Fibroblast growth factor receptor 3 (Homo sapiens) (UniProt P22607); assay: Inhibition of recombinant His-tagged FGFR3 human cytoplasmic domain expressed in baculovirus expression system at 1 uM by FRET assay relative to control; method in brief: as §2
[23] = target: Tyrosine-protein kinase JAK3 (Homo sapiens) (UniProt P52333); assay: Inhibition of recombinant GST-tagged human JAK3 catalytic domain (781 to 1124 residues) expressed in baculovirus expression system at 1 uM by FRET relative to control; method in brief: as §2
[24] = target: Calcium/calmodulin-dependent protein kinase kinase 2 (Homo sapiens) (UniProt Q96RR4); assay: Inhibition of recombinant full length GST-tagged human CAMKK2 expressed in baculovirus expression system at 1 uM by FRET assay relative to control; method in brief: as §1
[25] = target: Mitogen-activated protein kinase kinase kinase 11 (Homo sapiens, UniProt Q16584); assay: Inhibition of recombinant human full length GST-tagged MLK3 expressed in baculovirus expression system by FRET assay
[26] = target: Mitogen-activated protein kinase kinase kinase 20 (Homo sapiens) (UniProt Q9NYL2); assay: Inhibition of recombinant N-terminal full length GST-tagged human ZAK expressed in baculovirus expression system at 1 uM by FRET assay relative to control; method in brief: as §1

Sequence of Tyrosine-protein kinase Lck (Homo sapiens) (P06239 2-509 limits assumed): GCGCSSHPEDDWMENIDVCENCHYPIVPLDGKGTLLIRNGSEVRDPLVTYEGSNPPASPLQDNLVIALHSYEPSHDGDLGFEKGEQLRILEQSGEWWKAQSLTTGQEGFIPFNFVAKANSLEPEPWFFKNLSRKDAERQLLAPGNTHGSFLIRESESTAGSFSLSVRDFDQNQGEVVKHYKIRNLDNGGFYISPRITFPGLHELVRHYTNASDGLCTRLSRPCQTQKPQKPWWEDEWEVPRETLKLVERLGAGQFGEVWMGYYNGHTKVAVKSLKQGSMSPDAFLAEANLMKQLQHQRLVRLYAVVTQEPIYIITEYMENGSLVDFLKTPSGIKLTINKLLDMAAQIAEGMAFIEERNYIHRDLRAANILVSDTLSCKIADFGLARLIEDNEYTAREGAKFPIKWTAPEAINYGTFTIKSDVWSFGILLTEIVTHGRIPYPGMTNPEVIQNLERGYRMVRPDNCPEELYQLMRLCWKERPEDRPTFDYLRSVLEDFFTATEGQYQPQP

Nc1ncc(-c2cc([C@H]3[C@@H]4CN(C5COC5)C[C@@H]43)n(CC3CC3)n2)cc1C(F)(F)F
inhibition [1]: 36.1%
inhibition [2]: 3.8%
inhibition [3]: -0.4%
inhibition [4]: -7.2%
inhibition [5]: 5.3%
inhibition [6]: 11.5%
inhibition [7]: -8.1%
inhibition (TAK1/TAB1 (Homo sapiens)): 42.1%
inhibition [8]: 3.4%
inhibition [9]: -2.4%
inhibition [10]: 3.8%
inhibition [11]: 0.8%
inhibition [12]: 4.5%
inhibition [13]: -0.8%
IC50 [14]: > 10 µM
inhibition [15]: 9.5%
inhibition [16]: 2.9%
Activity [17]: > 50%
inhibition [18]: 2.7%
Activity [19]: > 50%
inhibition [20]: 19.7%
inhibition [21]: 21.4%
inhibition [22]: -9.3%
inhibition [23]: 24.6%
inhibition [24]: 8.7%
IC50 [25]: > 10 µM
inhibition [26]: 1.4%

CC(C)n1nc(-c2cnc(N)c(OC(F)(F)F)c2)cc1[C@H]1[C@@H]2CN(C3COC3)C[C@@H]21
inhibition [1]: 7.5%
inhibition [2]: 10.5%
inhibition [3]: 1.7%
inhibition [4]: -2.9%
inhibition [5]: 2.5%
inhibition [6]: 9.4%
inhibition [7]: -1.3%
inhibition (TAK1/TAB1 (Homo sapiens)): 35.6%
inhibition [8]: 14.3%
inhibition [9]: 6.5%
inhibition [10]: 1.7%
inhibition [11]: 7.8%
inhibition [12]: -0.6%
inhibition [13]: 7.9%
IC50 [14]: > 10 µM
inhibition [15]: 1.5%
inhibition [16]: -6.8%
Activity [17]: > 50%
inhibition [18]: 17.3%
Activity [19]: > 50%
inhibition [20]: 14.4%
inhibition [21]: 22.1%
inhibition [22]: -1.8%
inhibition [23]: 21.9%
inhibition [24]: 1.5%
IC50 [25]: > 10 µM
inhibition [26]: 2.5%
